# Assay results from ChEMBL document CHEMBL4706647, “Development and optimization of halogenated vinyl sulfones as Nrf2 activators for the treatment of Parkinson's disease” (Eur J Med Chem, 2021).
# pEC50: −log10 of the molar value. The source made the active and inactive calls. No cut-off for these calls is given here.
# Assays:
# BV-2 [1] = experiment: Antiinflammatory activity in mouse BV-2 cells assessed as inhibition of LPS-induced TNFalpha production preincubated for 6 hrs followed by LPS stimulation and measured after 24 hrs by ELISA; format: functional, cell-based; conditions: dose 0.02-2 µM, time 30.0 hrs
# Outline: (§1)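 BV-2 cells seeded in 12-well plates and pretreated 6 h with compound at […]. LPS then added for 24 h. TNF-α and IL-6 released into the medium quantified by ELISA. Mean ± SEM, n = 3, three separate experiments.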
# [2] = molecular target: T1, Nuclear factor erythroid 2-related factor 2 (Mus musculus) (UniProt Q60795); experiment: Activation of Nrf2 in mouse BV-2 cells assessed as increase in Sod1 mRNA expression at 1 uM after 6 hrs by RT-qPCR analysis relative to control; format: cell-based; conditions: filed as activator
# T1 sequence (whole entry): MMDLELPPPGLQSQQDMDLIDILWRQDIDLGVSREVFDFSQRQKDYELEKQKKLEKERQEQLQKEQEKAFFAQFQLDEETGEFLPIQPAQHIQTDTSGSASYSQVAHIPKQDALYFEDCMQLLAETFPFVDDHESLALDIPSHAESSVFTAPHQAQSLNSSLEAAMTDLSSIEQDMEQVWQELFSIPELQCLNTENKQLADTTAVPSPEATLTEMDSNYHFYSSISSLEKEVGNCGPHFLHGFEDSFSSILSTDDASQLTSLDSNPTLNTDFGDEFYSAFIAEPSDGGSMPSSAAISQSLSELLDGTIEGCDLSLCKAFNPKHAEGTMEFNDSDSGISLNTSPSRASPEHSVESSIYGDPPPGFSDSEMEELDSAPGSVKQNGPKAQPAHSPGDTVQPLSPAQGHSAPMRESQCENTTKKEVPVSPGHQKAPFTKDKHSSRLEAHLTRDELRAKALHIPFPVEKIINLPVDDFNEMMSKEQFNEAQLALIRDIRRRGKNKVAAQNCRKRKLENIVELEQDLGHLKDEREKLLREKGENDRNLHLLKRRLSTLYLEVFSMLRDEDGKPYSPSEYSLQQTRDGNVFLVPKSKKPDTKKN
# Outline: (§2)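 BV-2 cells exposed to a range of concentrations for 6 h. Ho1, Gclc, Gclm and Sod1 mRNA quantified by RT-qPCR and expressed relative to vehicle-treated control. Mean ± SEM, n = 3; Student's t-test.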
# [3] = Cytotoxicity against mouse BV-2 cells assessed cell viability at 3 uM measured after 6 hrs by Ez-cytox reagent based assay relative to control; conditions: read-out: Activity
# Outline: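 BV-2 cells (1.0 × 10⁴/well) grown 24 h at 37 °C, 5% CO2, then treated 6 h at […]. Viability expressed as percent of control.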
# [4] = molecular target: T2, Nuclear factor erythroid 2-related factor 2 (Homo sapiens, UniProt Q16236); experiment: Activation of Nrf2 (unknown origin) expressed in human U2OS cells co-expressing Keap1 assessed as increase in Nrf2 nuclear translocation incubated for 6 hrs under dark condition by pathhunter assay; format: cell-based
# T2 sequence (Q16236 whole entry): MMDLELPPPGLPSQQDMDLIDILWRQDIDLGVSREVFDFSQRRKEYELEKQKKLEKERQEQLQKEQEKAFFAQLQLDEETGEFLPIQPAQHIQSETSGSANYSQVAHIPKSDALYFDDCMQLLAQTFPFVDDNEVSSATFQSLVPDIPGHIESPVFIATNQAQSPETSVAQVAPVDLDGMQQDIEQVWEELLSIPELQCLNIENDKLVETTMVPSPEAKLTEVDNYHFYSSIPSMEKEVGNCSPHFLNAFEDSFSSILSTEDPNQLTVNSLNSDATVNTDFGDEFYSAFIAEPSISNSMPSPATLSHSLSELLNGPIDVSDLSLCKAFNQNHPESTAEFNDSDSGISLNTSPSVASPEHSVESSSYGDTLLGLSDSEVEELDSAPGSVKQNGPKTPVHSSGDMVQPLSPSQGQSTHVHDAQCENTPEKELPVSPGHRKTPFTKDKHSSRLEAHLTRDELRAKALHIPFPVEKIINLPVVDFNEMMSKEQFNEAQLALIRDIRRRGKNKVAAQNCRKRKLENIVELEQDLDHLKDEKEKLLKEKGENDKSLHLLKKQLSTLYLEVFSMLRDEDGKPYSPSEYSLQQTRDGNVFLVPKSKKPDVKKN
# Mus musculus = experiment: Neuroprotective activity in MPTP-induced C57BL/6 mouse model of Parkinson's disease assessed as […] TH-immunoreactive fiber density at 30 mg/kg, po pretreated for 1 day followed by MPTP challenge and subsequent compound dosing for 2 days measured 6 days post-MPTP challenge by immunohistochemistry; format: functional, organism-based; conditions: time 7.0 day
# Outline: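 Male C57BL/6 mice, 10 weeks old, 23–26 g, n = 10 per group. Dosed 30 mg/kg p.o. for 3 consecutive days in 10% N-methyl-2-pyrrolidone/20% Tween-80 in water. On day 2, MPTP-HCl 20 mg/kg i.p. given four times at 2 h intervals. Coat-hanger (scored 1–5, test done twice) and vertical grid tests run 6 days after MPTP. Brains taken next day for anti-TH immunohistochemistry (1:1000, DAB).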
# [5] = molecular target: T1, Nuclear factor erythroid 2-related factor 2 (Mus musculus); experiment: Activation of Nrf2 in mouse BV-2 cells assessed as increase in Gclm mRNA expression after 6 hrs by RT-qPCR analysis; format: cell-based; conditions: filed as activator, dose 0.03-1 µM; outline: as §2
# BV-2 [6] = experiment: Antiinflammatory activity in mouse BV-2 cells assessed as inhibition of LPS-induced iNOS expression at 2 uM preincubated for 6 hrs followed by LPS stimulation and measured after 24 hrs by Western blot analysis; format: functional, cell-based; conditions: time 30.0 hrs
# Outline: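 BV-2 cells pretreated with compound, then stimulated with LPS. iNOS protein measured by Western blot with β-actin as internal control. Mean ± SEM, n = 3, three separate experiments.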
# [7] = molecular target: T1, Nuclear factor erythroid 2-related factor 2 (Mus musculus); experiment: Activation of Nrf2 in mouse BV-2 cells assessed as increase in Gclc mRNA expression at 1 uM after 6 hrs by RT-qPCR analysis relative to control; format: cell-based; conditions: filed as activator; outline: as §2
# [8] = molecular target: T1, Nuclear factor erythroid 2-related factor 2 (Mus musculus); experiment: Activation of Nrf2 in mouse BV-2 cells assessed as increase in GCLC expression after 6 hrs by Western blot analysis; format: cell-based; conditions: filed as activator, dose 0.02-10 µM
# Outline: (§3)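 BV-2 microglia grown in RPMI-1640 with 10% FBS, penicillin-streptomycin and 2 mM L-glutamine at 37 °C, 5% CO2. Cells exposed to a range of concentrations for 6 h, then HO-1, GCLC, GCLM and SOD1 protein measured by Western blot. Band intensity normalized to β-actin and given as fold of vehicle control. Mean ± SEM, n = 3, three separate experiments.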
# [9] = molecular target: T1, Nuclear factor erythroid 2-related factor 2 (Mus musculus); experiment: Activation of Nrf2 in mouse BV-2 cells assessed as increase in GCLC expression at 10 uM after 6 hrs by Western blot analysis relative to control; format: cell-based; conditions: filed as activator; outline: as §3
# [10] = Cytotoxicity against mouse BV-2 cells assessed cell viability at 10 uM measured after 6 hrs by Ez-cytox reagent based assay relative to control; conditions: read-out: Activity
# BV-2 [11] = experiment: Antiinflammatory activity in mouse BV-2 cells assessed as inhibition of LPS-induced IL6 production preincubated for 6 hrs followed by LPS stimulation and measured after 24 hrs by ELISA; format: functional, cell-based; conditions: dose 0.02-2 µM, time 30.0 hrs; outline: as §1
# [12] = molecular target: T1, Nuclear factor erythroid 2-related factor 2 (Mus musculus); experiment: Activation of Nrf2 in mouse BV-2 cells assessed as increase in HO1 mRNA expression after 6 hrs by RT-qPCR analysis; format: cell-based; conditions: filed as activator, dose 0.03-1 µM; outline: as §2
smiles,measurement,setting,value
O=S(=O)(/C=C/c1ncccc1Cl)c1ccccc1Cl,inhibition,BV-2 [1],Dose-dependent effect
same,fold change (FC),[2],2.5
same,"viability at 6 h, 3 µM",[3],92.4%
same,pEC50,[4],7.59
same,Activity,Mus musculus,Active
same,Activity,[5],Dose-dependent effect
same,inhibition,BV-2 [6],Active
same,fold change (FC),[7],2.6
same,Activity,[8],Dose-dependent effect
same,fold change (FC),[9],8.5
same,"viability at 6 h, 10 µM",[10],100%
same,inhibition,BV-2 [11],Dose-dependent effect
same,Activity,[12],Dose-dependent effect
